NPY-Y2 PAM-ag – potentiators or agonists of human neuropeptide Y receptor Y2; actives 0.45% (n = 220,000); P49146; activation, % at 3.6 µM; cells expressing NPY-Y2, potentiator/agonist read-out; in the data active = activation above about 27%;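 note: cells stimulated with NPY near EC25 plus isoproterenol at EC100; 0% = vehicle plus submaximal agonist and 100% = vehicle plus saturating agonist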
NPY1 pot ag – potentiators or agonists of human neuropeptide Y receptor Y1 | P25929 | NPY-Y1 expressing cells, potentiator/agonist activation | activation, % at 3.6 µM | actives 0.37% (n = 220,000) | AID 1304; in the data active = activation above about 33%, passing the limit was not always enough;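 note: cells stimulated with NPY at EC10 then isoproterenol at EC100; 0% = low agonist plus stimulus and 100% = saturating agonist plus stimulus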
S1P4 agonist – agonists of human S1P4 receptor; AID 1509; actives 0.35% (n = 220,000); S1P4-expressing cell line, agonist reporter assay; activation, % at 4.98 µM; in the data active = activation above about 11%;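 note: 0% = DMSO vehicle and 100% = reference agonist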
NPY Y2 blocker – blocks the human neuropeptide Y Y2 receptor; actives 0.99% (n = 140,000); NPY-Y2 expressing cells, antagonist mode; inhibition, % at 2.7 µM; P49146; in the data active = inhibition above about 17%;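 note: 0% = vehicle with agonist challenge and 100% = reference antagonist with challenge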
S1P4 antag – human S1P4 receptor antagonism | O95977 | S1P4-expressing cells, antagonist mode, reporter read-out | inhibition, % at 4.98 µM | actives 0.26% (n = 220,000) | AID 1510; in the data active = inhibition above about 29%;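 note: 0% = wells stimulated with agonist and 100% = vehicle wells without agonist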
NPY Y1 blocker – antagonists of human neuropeptide Y receptor Y1; P25929; HEK293-CNG Y1 cells, membrane potential fluorescence; NPY at EC95, then isoproterenol; inhibition, % at 3.6 µM; actives 1% (n = 200,000); AID 1040;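 active = inhibition above the campaign mean inhibition of all tested compounds plus 3 SD, cut at about 20% in these data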;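 note: 0% = DMSO wells given NPY plus isoproterenol and 100% = isoproterenol alone without NPY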
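Material: HEK293 cells co-expressing NPY Y1 receptor and cyclic-nucleotide gated channel. Timing: compound incubation 1 h at room temperature, readout 45 min post-stimulation. Signal: fluorescence, membrane potential probe.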
S1P4 ag conf – confirmation of human S1P4 receptor agonists | shares compounds with S1P4 agonist | S1P4 agonist cell-based reporter assay | activation, % at 4.98 µM | actives 7% (n = 740) | AID 1523; in the data active = activation above about 12%;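 note: 0% = vehicle and 100% = full reference agonist response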
S1P1 agonist – human S1P1 agonism as S1P4 agonist counter-screen; shares compounds with S1P4 agonist; S1P1 agonist cell-based assay, activation; activation, % at 4.98 µM; actives 4% (n = 740); AID 1563; in the data active = activation above about 21%;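 note: 0% = vehicle wells and 100% = reference agonist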
Target sequence (P21453 whole entry, looked up): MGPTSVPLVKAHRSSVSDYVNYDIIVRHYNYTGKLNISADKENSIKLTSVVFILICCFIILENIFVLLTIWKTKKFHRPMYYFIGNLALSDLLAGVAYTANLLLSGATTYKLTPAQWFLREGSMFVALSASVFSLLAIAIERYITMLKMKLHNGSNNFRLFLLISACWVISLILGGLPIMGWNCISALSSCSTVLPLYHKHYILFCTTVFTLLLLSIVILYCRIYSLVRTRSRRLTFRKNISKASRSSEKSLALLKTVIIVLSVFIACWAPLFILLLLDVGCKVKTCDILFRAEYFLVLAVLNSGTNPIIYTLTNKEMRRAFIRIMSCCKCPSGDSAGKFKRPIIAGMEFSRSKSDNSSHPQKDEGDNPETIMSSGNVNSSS
Numbers without * were called inactive; x = no result given. This is a sample that favours compounds with a hit; in the whole collection about 2.4% have one here.

SMILES	NPY-Y2 PAM-ag	NPY1 pot ag	S1P4 agonist	NPY Y2 blocker	S1P4 antag	NPY Y1 blocker	S1P4 ag conf	S1P1 agonist
N#CCCN(CCC#N)C(=O)c1ccc(Cl)cc1	-9.7	-7.7	0.6	4.0	-12.2	0.2	x	x
OCCOCCNc1ncnc2c1cnn2-c1ccc(Cl)cc1	9.3	14.4	67.8*	0.2	10.1	-2.1	0.2	7.8
Cc1ccc(CN2CCN(Cc3cn[nH]c3-c3cccc(F)c3)CC2CCO)o1 (configuration not stated)	-12.6	2.5	15.1*	x	-0.6	4.3	-1.4	-4.6
CCC(C)NCCC(=O)Nc1ccc(Cl)c(S(=O)(=O)Nc2ccc(Cl)cc2)c1 (configuration not stated)	-24.9	-6.4	19.1*	x	-1.6	4.6	-3.2	-7.3
COCCNC(=O)c1c(N)n(CCCn2ccnc2)c2nc3ccccc3nc12	-1.8	-4.0	3.8	-3.8	-4.8	0.3	x	x
N#Cc1cc2c(nc1SCC(=O)O)CCCCC2	-5.0	1.1	0.8	x	-13.7	x	x	x
COc1cc(C(=O)NCc2nnc(SCC(=O)Nc3nccs3)o2)cc(OC)c1OC	-1.4	16.0	12.6*	x	-19.6	2.4	-2.5	-0.6
CC1C(O)=C(c2nc3ccccc3[nH]2)C(=N)N1c1ccccc1 (configuration not stated)	1.7	-35.5	0.1	-0.7	8.2	1.3	x	x
Cc1ccc(CC(=O)Nc2cc([N+](=O)[O-])ccc2F)cc1	-2.1	-9.2	2.1	x	-26.0	1.1	x	x
Cc1cc(C=NCCCO)c(C)n1-c1cc(Cl)ccc1Cl	-8.0	-28.9	13.2*	x	-15.1	3.2	21.4*	4.4
O=S(=O)(NC1CCCCC1NS(=O)(=O)c1ccc(F)cc1)c1ccc(F)cc1 (configuration not stated)	0.3	-5.1	14.9*	2.1	-12.2	6.6	-2.0	-1.0
Cn1c(O)c(N=NC(=S)Nc2ccccc2F)c2cc(S(=O)(=O)N3CCOCC3)ccc21	-1.6	3.4	17.1*	x	15.4	-2.7	-1.5	-1.3
CCCCOc1ccc(C(=O)N/C(=C/C=C/c2ccccc2)C(=O)NCCCO)cc1	-10.1	-6.4	13.3*	9.0	-15.6	3.2	-1.1	-4.3
c1cncc(Nc2nc(-c3ccncc3)cs2)c1	14.7	18.6	-1.2	-6.8	-11.8	-6.1	x	x
C=CCN1C(=O)CS/C1=N\S(=O)(=O)c1ccc(Cl)cc1	16.6	-26.8	11.2*	-1.2	-4.4	-1.5	-1.6	-2.6
Cc1nn(C)cc1/C=N/NC(=S)Nc1ccc(Cl)cc1Cl	0.3	14.3	15.4*	-1.3	-88.8	-10.2	-0.5	5.4
O=C(NCC(c1ccco1)N1CCN(c2ccccc2F)CC1)OCc1ccccc1 (configuration not stated)	-20.6	-21.7	32.8*	6.5	4.5	2.3	-1.7	-6.1
Cc1cc(C(=O)CN2C(=O)C(=O)N(Cc3ccccc3)C2=O)c(C)n1-c1ccccc1F	2.3	-13.1	13.0*	x	-22.9	10.7	-1.1	-4.5
CC1CCN(C(=O)C2CCN(C(=O)c3cc4sccc4n3Cc3ccc(F)cc3)CC2)CC1	4.0	7.2	1.1	2.0	-11.3	-2.7	x	x
CC(=O)Nc1ccc(S(=O)(=O)Oc2ccc(C(=S)N3CCCCC3)cc2)cc1	24.7	18.3	28.9*	1.4	-3.8	1.9	-0.2	7.0
Cc1ccc(-n2c(=O)[nH]c3c(C(N)=O)nc(-c4ccc(C)o4)nc32)cc1	-3.0	9.0	-0.4	0.1	4.1	-0.2	x	x
Cc1nc2sc3c(c2c2nc(-c4ccco4)nn12)CCCC3	11.7	-2.8	0.7	7.7	-14.3	4.2	x	x
CCN(CC)C(=O)CSc1nc(N)c(C#N)c(-c2cccs2)c1C#N	-4.4	-19.0	-2.1	1.9	4.1	-5.6	x	x
CCOc1ccc(NC(=O)CCn2c(=O)[nH]c3ccsc3c2=O)cc1	10.6	10.8	24.1*	0.5	-3.5	2.1	-1.2	-3.8
Cc1cc(NCc2ccccc2)nc(-c2ccccc2O)n1	14.0	-12.8	1.5	1.2	0.0	-1.3	x	x
SMILES	NPY-Y2 PAM-ag	NPY1 pot ag	S1P4 agonist	NPY Y2 blocker	S1P4 antag	NPY Y1 blocker	S1P4 ag conf	S1P1 agonist
NC(=O)CSc1nnc(-c2ccc(S(=O)(=O)N3CCCCC3)cc2)n1-c1ccccc1	1.6	9.4	-2.3	1.6	-3.5	-1.3	x	x
O=C1S/C(=C\C=C\c2ccco2)C(=O)N1c1ccc(O)cc1	12.0	-3.0	-1.4	-1.8	-13.7	7.1	x	x
CC1=C(C(=O)OCc2ccccc2)C(c2ccccc2-c2ccccc2)NC(=O)N1CCCCCC(=O)O (configuration not stated)	4.9	-2.7	0.8	-1.0	-7.9	6.6	x	x
O=C(CCSc1ccccc1)NCc1cccnc1	-19.3	-5.6	11.2*	-0.7	-8.2	1.8	-1.8	1.2
CC(C)(C)C(=O)Cn1c(=O)n(-c2ccc(F)cc2F)c(=O)c2sccc21	9.0	9.4	95.2*	x	0.0	-2.8	-2.6	3.5
CCn1ncc([C@@H]2C[C@H]3CN(Cc4cccc(Cl)c4)C(=O)[C@]34CCCN24)c1C	0.3	4.7	1.2	x	-40.0	4.4	x	x
Cn1cc(C2CC(c3ccccc3)=NN2C(=O)c2ccccc2)c2ccccc21 (configuration not stated)	7.2	-7.5	12.9*	12.4	-15.1	-0.8	-3.0	0.5
O=C(CN1CCOc2ccccc21)NCc1cccs1	13.1	8.2	0.7	-0.9	3.0	1.6	x	x
COc1cccc(-c2nc3sc4c(c3c(=O)[nH]2)CCCCC4)c1	-3.6	-9.7	0.8	0.7	1.5	-0.6	x	x
CCOC(=O)c1cc(C(=O)OCC)c2ccccn2c1=O	-0.7	15.1	5.2	0.5	-5.7	0.2	x	x
Cc1ccc2nc(-c3ccc(NS(=O)(=O)c4ccc(F)c(F)c4)cc3)sc2c1	7.7	26.0	29.9*	0.2	-1.0	-2.0	0.9	-2.6
CCOC(=O)Cc1csc(NC(=O)CSc2nc(N)c3c(C)c(C)sc3n2)n1	-6.2	-32.8	24.1*	5.9	-8.7	7.7	-1.4	-2.9
Cc1ccc(Cn2nnnc2CN2CCC(O)(c3cccnc3)CC2)cc1	-1.7	16.1	-1.3	x	-7.5	1.8	x	x
COc1nc(OC)nc(N2CCC(C(=O)Nc3cccc4c3CCCC4)CC2)n1	-6.6	6.4	-0.9	1.4	-5.4	0.0	x	x
CCOc1ccc(C(=O)NCC(c2cccs2)N(C)C)cc1 (configuration not stated)	-2.4	-11.4	14.7*	1.9	8.9	-2.6	-2.7	0.4
CCOCCCn1c(=NC(C)=O)c(C#N)cc2c(=O)n3ccccc3nc21	4.7	15.0	24.9*	x	-26.1	x	6.3	11.1
CC(=O)Nc1ccccc1C(=O)C(=O)O	-9.6	16.0	13.4*	-0.8	-0.2	-0.5	-2.5	0.1

Screens deposited in PubChem BioAssay by The Scripps Research Institute Molecular Screening Center.
